ChEMBL document CHEMBL1125091, “Antiulcer agents. 4-substituted 2-guanidinothiazoles: reversible, competitive, and selective inhibitors of gastric H+,K(+)-ATPase” (J Med Chem, 1990)
The source made the active and inactive calls. No cut-off for these calls is given here.

tested on: Rattus norvegicus; assay: Gastric antisecretory activity against gastric secretion in the pylorus-ligated rat at a dose of 10 mg/Kg; assay type: functional, Stomach; settings: not given
Outline: (§1)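 Conscious rats, pylorus ligated under ether anesthesia; drug or vehicle injected into the duodenum. Killed 2 h after surgery. Stomach contents centrifuged, then titrated to pH 7.0 for acid output (uEq/h per 100 g body weight). Inhibition calculated versus vehicle-treated rats. Means ± SE of 5-10 animals; Student's t test, p < 0.05.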

First: Br.COc1ccc(-c2csc(N=C(N)N)n2)cc1
Second: Cc1[nH]c2ccccc2c1-c1nc(N=C(N)N)sc1C.Cl
The Activity of the first is lower: 27% for the first, 51% for the second.

tested on: Canis familiaris; assay: Antisecretory activity in Heidenhain pouch dog model at 2 mg/kg, iv; assay type: functional, organism-based; design: dose 2 mg/kg; settings: Canis lupus familiaris
Outline: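 Heidenhain pouch dogs on pentagastrin infusion; drug or vehicle given iv at 2 mg/kg, 90 min after the infusion started. Gastric juice collected at 30-min intervals, ten collections per dog. Acid titrated to pH 7.4 with 0.1 N NaOH. Effect = lowest acid output after drug versus mean output immediately before drug.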

With `Cc1[nH]c2ccccc2c1-c1nc(N=C(N)N)sc1C.Cl` the Activity was “inactive”.

tested on: Rattus norvegicus; assay: Gastric antisecretory activity against gastric secretion in the pylorus-ligated rat at a dose of 26 mg/Kg; assay type: functional, Stomach; settings: not given; outline: as §1

In the case of `Cc1cc(-c2csc(N=C(N)N)n2)c[nH]1`, the Activity is reported as 50%.

tested on: Potassium-transporting ATPase (Canis familiaris); assay: Percent inhibition of gastric proton-pump enzyme H+/K+ ATPase was determined at 50 uM; settings: Canis lupus familiaris, Stomach

Going from `COc1ccc2[nH]cc(-c3csc(NC(=N)NCc4ccccc4)n3)c2c1.Cl` to `Cc1ccc2[nH]cc(-c3csc(NC(=N)NCc4ccccc4)n3)c2c1`, the inhibition rises from 95% to 104%.

First: Cl.N=C(N)Nc1nc(-c2c[nH]c3ccc(Cl)cc23)cs1
Second: Cl.N=C(N)Nc1nc(-c2ccc(O)c(O)c2)cs1
The inhibition of the first is lower: 89% for the first, 100% for the second.

Going from `Cc1cc(-c2nc(N=C(N)N)sc2C)c[nH]1` to `Cc1[nH]ccc1-c1nc(N=C(N)N)sc1C.Cl`, the inhibition rises from 100% to 102%.

Going from `Cl.N/C(=N\Cc1ccccc1)Nc1nc(-c2ccc(O)c(O)c2)cs1` to `Cc1sc(NC(=N)NCc2ccccc2)nc1-c1ccc(O)c(O)c1`, the inhibition falls from 111% to 103%.

Compared with `Cc1cc(-c2csc(N=C(N)N)n2)c[nH]1`, `COc1cccc(-c2csc(N=C(N)N)n2)c1` is lower in inhibition: 70% for the first, 48% for the second.

Compared with `Cc1[nH]ccc1-c1csc(NC(=N)NCc2ccccc2)n1.O=C(O)/C=C\C(=O)O`, `N=C(NCc1ccccc1)Nc1nc(-c2ccc[nH]2)cs1` is lower in inhibition: 93% for the first, 81% for the second.

Compared with `Cl.N=C(NCc1ccccc1)Nc1nc(-c2c[nH]c3ccc(Br)cc23)cs1`, `N=C(NCc1ccccc1)Nc1nc(-c2ccccc2Cl)cs1` is lower in inhibition: 105% for the first, 99% for the second.

Compared with `Cc1c(-c2csc(N=C(N)N)n2)ccn1S(=O)(=O)c1ccccc1`, `Cc1sc(N=C(N)N)nc1-c1ccn(S(=O)(=O)c2ccccc2)c1C` is lower in inhibition: 101% for the first, 100% for the second.

Going from `CN(C)Cc1cccc(-c2csc(N=C(N)N)n2)c1` to `Cc1ccc2c(-c3csc(N=C(N)N)n3)c[nH]c2c1.Cl`, the inhibition rises from 56% to 64%.

First: Cc1[nH]c2ccc(Cl)cc2c1-c1nc(NC(=N)NCc2ccccc2)sc1C
Second: Cc1sc(NC(=N)NCc2ccccc2)nc1-c1c[nH]c2ccc(Cl)cc12
The inhibition of the first is lower: 100% for the first, 101% for the second.

Going from `Cc1sc(N=C(N)N)nc1-c1c[nH]c2ccccc12` to `Cc1ccc(-c2csc(N=C(N)N)n2)n1S(=O)(=O)c1ccccc1`, the inhibition falls from 92% to 91%.

First: N=C(N)Nc1nc(-c2c[nH]c(C(=O)N3CCCCC3)c2)cs1
Second: N=C(N)Nc1nc(-c2cc3ccccc3[nH]2)cs1
The inhibition of the first is lower: 69% for the first, 72% for the second.

Compared with `Cc1ccc(-c2csc(N=C(N)N)n2)[nH]1.O=C(O)/C=C\C(=O)O`, `N=C(NCc1ccccc1)Nc1nc(-c2cc3ccccc3[nH]2)cs1` is lower in inhibition: 76% for the first, 61% for the second.

tested on: Rattus norvegicus; assay: Gastric antisecretory activity against gastric secretion in the pylorus-ligated rat at a dose of 30 mg/Kg; assay type: functional, Stomach; settings: not given; outline: as §1

Compared with `Br.COc1ccc(-c2csc(N=C(N)N)n2)cc1`, `CC(=O)Oc1ccc(-c2csc(N=C(N)N)n2)cc1OC(C)=O.Cl` is lower in Activity: 26% for the first, 15% for the second.

First: Cc1[nH]c2ccccc2c1-c1nc(NC(=N)NCc2ccccc2)sc1C.Cl
Second: CC(=O)Oc1ccc(-c2csc(NC(=N)NCc3ccccc3)n2)cc1OC(C)=O.Cl
The Activity of the first is higher: 47% for the first, -1% for the second.

Going from `Cl.N/C(=N\Cc1ccccc1)Nc1nc(-c2ccc(O)c(O)c2)cs1` to `Cc1[nH]ccc1-c1csc(NC(=N)NCc2ccccc2)n1.O=C(O)/C=C\C(=O)O`, the Activity rises from 2.5% to 60%.

biological target: Potassium-transporting ATPase (Canis familiaris); assay: Inhibitory activity of gastric proton-pump enzyme H+/K+ ATPase was determined at 50 uM; settings: not given

`Cc1[nH]c2ccccc2c1-c1nc(NC(=N)NCc2ccccc2)sc1C.Cl` and `Cc1[nH]c2ccccc2c1-c1nc(N=C(N)N)sc1C.Cl` are within 1.5-fold of each other in IC50: 5.3 µM for the first, 6.2 µM for the second.

Going from `CC(=O)Oc1ccc(-c2csc(NC(=N)NCc3ccccc3)n2)cc1OC(C)=O.Cl` to `CC(=O)Oc1ccc(-c2csc(N=C(N)N)n2)cc1OC(C)=O.Cl`, the IC50 falls from greater than 50 µM to 27 µM.

`N=C(N)Nc1nc2c(s1)CCc1ccccc1-2` was tested, and the IC50 was 21 µM.

tested on: Rattus norvegicus; assay: Gastric antisecretory activity against gastric secretion in the pylorus-ligated rat at a dose of 60 mg/Kg; assay type: functional, Stomach; settings: not given; outline: as §1

Compared with `COc1ccc2[nH]cc(-c3csc(NC(=N)NCc4ccccc4)n3)c2c1.Cl`, `Cl.N=C(NCc1ccccc1)Nc1nc(-c2c[nH]c3ccc(Br)cc23)cs1` is higher in Activity: 48% for the first, 52% for the second.

First: Cl.N=C(N)Nc1nc(-c2c[nH]c3ccc(Cl)cc23)cs1
Second: Cl.N=C(N)Nc1nc(-c2c[nH]c3ccc(Br)cc23)cs1
The Activity of the first is higher: 22% for the first, -43% for the second.

First: Br.COc1ccc(-c2csc(N=C(N)N)n2)cc1
Second: Cc1ccc2c(-c3csc(N=C(N)N)n3)c[nH]c2c1.Cl
The Activity of the first is higher: 87% for the first, 42% for the second.

First: Cc1[nH]c2ccccc2c1-c1nc(NC(=N)NCc2ccccc2)sc1C.Cl
Second: Cc1sc(NC(=N)NCc2ccccc2)nc1-c1c[nH]c2ccc(Cl)cc12
The Activity of the first is higher: 69% for the first, -59% for the second.

First: Cc1[nH]c2ccccc2c1-c1nc(N=C(N)N)sc1C.Cl
Second: Cc1[nH]ccc1-c1nc(N=C(N)N)sc1C.Cl
The Activity of the first is higher: 78% for the first, 46% for the second.

`Cl.N=C(N)Nc1nc(-c2ccc(O)c(O)c2)cs1` was tested, and the Activity was -149%.

biological target: Potassium-transporting ATPase (Canis familiaris); assay: Inhibitory activity against dog gastric proton-pump enzyme H+/K+ ATPase; settings: not given

First: COc1ccc2[nH]cc(-c3csc(NC(=N)NCc4ccccc4)n3)c2c1.Cl
Second: Cc1ccc2[nH]cc(-c3csc(NC(=N)NCc4ccccc4)n3)c2c1
The IC50 of the first is 4.6-fold higher: 4.3 µM for the first, 0.94 µM for the second. The second is the more potent here.

Going from `Cl.N=C(N)Nc1nc(-c2c[nH]c3ccc(Cl)cc23)cs1` to `Cl.N=C(N)Nc1nc(-c2c[nH]c3ccc(Br)cc23)cs1`, the IC50 falls from 1.8 µM to 0.96 µM (1.9-fold). The second is the more potent here.

`Cc1cc(-c2nc(N=C(N)N)sc2C)c[nH]1` and `Cc1[nH]ccc1-c1nc(N=C(N)N)sc1C.Cl` are within 1.5-fold of each other in IC50: 1.2 µM for the first, 1.3 µM for the second.

First: Cl.N/C(=N\Cc1ccccc1)Nc1nc(-c2ccc(O)c(O)c2)cs1
Second: Cl.N=C(N)Nc1nc(-c2ccc(O)c(O)c2)cs1
The IC50 of the first is 5-fold lower: 0.3 µM for the first, 1.5 µM for the second. The first is the more potent here.

First: Cc1cccc2c(-c3csc(N=C(N)N)n3)c[nH]c12
Second: COc1cccc(-c2csc(N=C(N)N)n2)c1
The IC50 of the first is 7.9-fold lower: 7.6 µM for the first, 60 µM for the second.

`Cc1cc(-c2csc(N=C(N)N)n2)c[nH]1` and `CN(C)Cc1cccc(-c2csc(N=C(N)N)n2)c1` are within 1.5-fold of each other in IC50: 25 µM for the first, 37 µM for the second.

Compared with `Cc1[nH]ccc1-c1csc(NC(=N)NCc2ccccc2)n1.O=C(O)/C=C\C(=O)O`, `N=C(NCc1ccccc1)Nc1nc(-c2ccc[nH]2)cs1` is 1.5-fold higher in IC50: 6 µM for the first, 9 µM for the second.

Compared with `Cl.N=C(NCc1ccccc1)Nc1nc(-c2c[nH]c3ccc(Br)cc23)cs1`, `N=C(NCc1ccccc1)Nc1nc(-c2ccccc2Cl)cs1` is 8.6-fold higher in IC50: 0.7 µM for the first, 6 µM for the second. The first is the more potent here.

Compared with `Cc1c(-c2csc(N=C(N)N)n2)ccn1S(=O)(=O)c1ccccc1`, `Cc1sc(N=C(N)N)nc1-c1ccn(S(=O)(=O)c2ccccc2)c1C` is 2.1-fold higher in IC50: 2 µM for the first, 4.2 µM for the second. The first is the more potent here.

`Cc1[nH]c2ccc(Cl)cc2c1-c1nc(NC(=N)NCc2ccccc2)sc1C` and `Cc1sc(NC(=N)NCc2ccccc2)nc1-c1ccc(O)c(O)c1` are within 1.5-fold of each other in IC50: 1.1 µM for the first, 1.3 µM for the second.

`Cc1sc(N=C(N)N)nc1-c1c[nH]c2ccccc12` and `Cc1ccc(-c2csc(N=C(N)N)n2)n1S(=O)(=O)c1ccccc1` are within 1.5-fold of each other in IC50: 7.6 µM for the first, 7 µM for the second.

`N=C(N)Nc1nc(-c2c[nH]c(C(=O)N3CCCCC3)c2)cs1` and `N=C(N)Nc1nc(-c2cc3ccccc3[nH]2)cs1` are within 1.5-fold of each other in IC50: 17 µM for the first, 14 µM for the second.

Compared with `Cc1ccc(-c2csc(N=C(N)N)n2)[nH]1.O=C(O)/C=C\C(=O)O`, `N=C(NCc1ccccc1)Nc1nc(-c2cc3ccccc3[nH]2)cs1` is 2.8-fold lower in IC50: 45 µM for the first, 16 µM for the second. The second is the more potent here.

biological target: Potassium-transporting ATPase (Canis familiaris); assay: The compound was tested in vitro for inhibition of gastric proton-pump enzyme H+/K+ ATPase; settings: not given

First: Cl.N=C(N)Nc1nc(-c2c[nH]c3ccc(Cl)cc23)cs1
Second: Cc1[nH]ccc1-c1nc(N=C(N)N)sc1C.Cl
The IC50 of the first is 1.8-fold higher: 1.8 µM for the first, 1 µM for the second.

`Cc1cc(-c2nc(N=C(N)N)sc2C)c[nH]1` was tested, and the IC50 was 1 µM.

tested on: Rattus norvegicus; assay: Gastric antisecretory activity against gastric secretion in the pylorus-ligated rat at a dose of 33 mg/Kg; assay type: functional, Stomach; settings: not given; outline: as §1

In the case of `Cc1ccc(-c2csc(N=C(N)N)n2)[nH]1.O=C(O)/C=C\C(=O)O`, the Activity is reported as 50%.

tested on: Rattus norvegicus; assay: Gastric antisecretory activity against gastric secretion in the pylorus-ligated rat at a dose of 60 mg/kg; assay type: functional, Stomach; settings: not given; outline: as §1

For `Cc1cc(-c2nc(N=C(N)N)sc2C)c[nH]1`, the Activity was 36%.

tested on: Potassium-transporting ATPase (Canis familiaris); assay: Percent inhibition of gastric proton-pump enzyme H+/K+ ATPase was determined at 10 uM; settings: Canis lupus familiaris, Stomach

Compared with `Cc1cccc2c(-c3csc(N=C(N)N)n3)c[nH]c12`, `Cl.N=C(N)Nc1nc(-c2c[nH]c3ccc(Br)cc23)cs1` is higher in inhibition: 55% for the first, 90% for the second.

biological target: Dog Kidney Na+, K+-ATPase (Canis lupus familiaris, UniProt P50997); assay: Tested against canine renal Na+/K+ ATPase; settings: not given

`Cc1cc(-c2csc(N=C(N)N)n2)c[nH]1` gave an IC50 greater than 100 µM.

organism: Rattus norvegicus; assay: Antisecretory activity in a pylorus-ligated rat model; settings: not given

`CN/C(=N\CCSCc1nc[nH]c1C)NC#N` [CIMETIDINE] gave an ED50 of 11 mg/kg.
